The record followed here is ChEMBL document CHEMBL1128429, “Synthesis and structure-activity relationships of 6-heterocyclic-substituted purines as inactivation modifiers of cardiac sodium channels” (J Med Chem, 1995).

Series [1] concerns Sodium channel protein type 5 subunit alpha (Cavia porcellus). In words: Inactivation process of guinea pig cardiac Na channels expressed in xenopus oocytes was determined by measuring increase in current integral in presence of compound versus control at 10 uM. As to conditions: oocyte.
A short description of series [2]: Inactivation processes of human heart Na channel expressed in Xenopus oocytes as increase in current at 10 uM. The format is functional, Oocyte. Put shortly: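 Oocytes injected with cRNA transcribed from human cardiac Na channel (HH1) cDNA. Two-microelectrode voltage clamp at 21–23 °C, perfusion buffer with Na raised to 140 mM. Current integrated at −20 mV after the capacity transient settled. Single 10 μM exposure per oocyte; percent change in integral versus control, ± SEM.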

The species named for series [3] is Oryctolagus cuniculus. Kind of series: Antiarrhythmic activity was determined by measuring the concentration that produced a 20 ms increase in ERP. The series is classed as functional, Heart. The method, boiled down: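 Langendorff-perfused rabbit heart, equilibrated 45 min before control. ERP measured after 15 min exposure to each of five cumulative concentrations: single premature stimulus scanning diastole at twice threshold. Concentration giving a 20 ms ERP increase taken from the concentration–response curve; repeated-measures ANOVA, mean change ± SEM.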

Series [4] in a line: Effective concentration against Xenopus oocytes expressing guinea pig heart Na channel. The series is classed as functional, cell-based, Cavia porcellus. As to conditions: oocyte. The method, boiled down: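 Guinea pig heart RNA in Xenopus oocytes, voltage clamp at 21–23 °C, integral taken at −10 mV. Three or more concentrations, n ≥ 3 each, one per oocyte. Pooled percent-change data plotted semilogarithmically; EC50 (nM giving 50% integral increase) obtained by linear regression over the range lacking significant current block.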

The species entered for series [5] is Oryctolagus cuniculus. Kind of series: Concentration which increased contractility by 20% in rabbit. The series is classed as functional. The method, boiled down:
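Langendorff-perfused rabbit heart, 45 min equilibration, then five cumulative concentrations with 15 min exposure each. Contractility read as dP/dt; the nanomolar concentration raising it by 20% was derived from the concentration–response curve. Repeated-measures ANOVA, mean change from control ± SEM.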

Series [6] can be described thus: Effective concentration against Xenopus oocytes expressing human heart Na channel. As to conditions: oocyte. The format is functional, cell-based. Put shortly: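 HH1 human cardiac Na channel cRNA in oocytes; perfusate Na 140 mM, 21–23 °C, integral taken at −20 mV. At least three concentrations, n ≥ 3 each, single concentration per oocyte. Pooled data gave the EC50 (nM producing 50% integral increase) by linear regression over the lower, non-blocking range.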

Turning to `Nc1ncnc2c1ncn2CCCN1CCN(C(c2ccccc2)c2ccccc2)CC1`, the Change in series [1] is listed as -66%. Take `Cc1ccn(-c2ncnc3c2ncn3CC(O)CN2CCN(C(c3ccccc3)c3ccccc3)CC2)n1` (stereo unspecified): the Change in series [2] came out at 40%. For `O[C@@H](CN1CCN(C(c2ccccc2)c2ccccc2)CC1)Cn1cnc2c(-c3ncon3)ncnc21`, the Change in series [2] was 138%.

For `CN1CCN(CC(O)Cn2cnc3c(-n4cccc4)ncnc32)CC1` (stereo unspecified), in series [1], the Change is listed as -35%. Regarding `O[C@@H](CN1CCN(C(c2ccccc2)c2ccccc2)CC1)Cn1cnc(-c2ncon2)c2ncnc1-2`, the Change in series [2] was -6%. As to `Nc1ncnc2c1ncn2CC(O)CN1CCN(C(c2ccccc2)c2ccccc2)CC1` (stereo unspecified), the 20% effect concentration (EC20) in the series listed under Oryctolagus cuniculus [3] worked out at 307 nM. Further, the Change in series [1] amounted to 212%. The EC50 in series [4] is 1410 nM. Besides, the dP/dt in the series listed under Oryctolagus cuniculus [5] came to 128 nM. For `O[C@@H](CN1CCN(C(c2ccccc2)c2ccccc2)CC1)Cn1cnc(-c2ccncc2)c2ncnc1-2`, in series [2], the Change was found to be 265%. The EC50 in series [6] is 2100 nM.

Turning to `O/N=C(/CN1CCN(C(c2ccccc2)c2ccccc2)CC1)Cn1cnc2c(-n3cccc3)ncnc21`, the Change in series [1] is on record as -6%. On to `OC(CN1CCN(C(c2ccccc2)c2ccccc2)CC1)Cn1cnc2ccccc21` (stereo unspecified), for which the Change in series [1] was 42%.

As for `O[C@@H](CN1CCN(C(c2ccccc2)c2ccccc2)CC1)Cn1cnc2c(-n3cccc3)nc(C(F)(F)F)nc21`, the Change in series [1] is -13%. In the case of `O=Cc1ccn(-c2ncnc3c2ncn3C[C@@H](O)CN2CCN(C(c3ccccc3)c3ccccc3)CC2)c1`, the Change in series [2] was 63%. The compound further gave a 50% effective concentration (EC50) in series [6] of 7260 nM. Regarding `Cc1nccn1-c1ncnc2c1ncn2CC(O)CN1CCN(C(c2ccccc2)c2ccccc2)CC1` (stereo unspecified), in the series listed under Oryctolagus cuniculus [3], the EC20 is 90 nM. In series [2], the Change was found to be 158%. For the same compound, in series [6], it took 1260 nM to reach a half-maximal effect (EC50). In the series filed under Oryctolagus cuniculus [5], the dP/dt turned out to be 60 nM. Consider `O=C(CN1CCN(C(c2ccccc2)c2ccccc2)CC1)Cn1cnc2c(-n3cccc3)ncnc21`, for which the Change in series [1] was found to be 9%.

For `Cc1nccn1-c1ncnc2c1ncn2C[C@@H](O)CN1CCN(C(c2ccccc2)c2ccccc2)CC1`, in series [2], the Change was found to be 1449%. Moreover, the EC50 in series [6] was 2700 nM. Consider `Cc1ccc(C)n1-c1ncnc2c1ncn2CC(O)CN1CCN(C(c2ccccc2)c2ccccc2)CC1` (stereo unspecified), for which the Change in series [1] is -47%. `OC(CN1CCN(C(c2ccccc2)c2ccccc2)CC1)Cn1cnc2c(-n3ccnc3)ncnc21` (stereo unspecified) showed an EC20 in the series filed under Oryctolagus cuniculus [3] of 27 nM. Moreover, in series [1], the Change came to 680%. The compound also registered an EC50 in series [4] of 630 nM. The dP/dt in the series filed under Oryctolagus cuniculus [5] is listed as 46 nM. Take `OC(CN1CCN(C(c2ccc(F)cc2)c2ccc(F)cc2)CC1)Cn1cnc2c(-n3cccc3)ncnc21` (stereo unspecified): the Change in series [1] was found to be 521%. For the compound `N#Cc1ncnc2c1ncn2CC(O)CN1CCN(C(c2ccccc2)c2ccccc2)CC1` (stereo unspecified), the EC20 in the series listed under Oryctolagus cuniculus [3] is recorded as 260 nM. In addition, in series [1], the Change was determined as 1328%. The compound further returned an EC50 in series [4] of 399 nM. This compound had a dP/dt in the series filed under Oryctolagus cuniculus [5] of 250 nM. Regarding `OC(CN1CCC(=C(c2ccccc2)c2ccccc2)CC1)Cn1cnc2c(-n3cccc3)ncnc21` (stereo unspecified), in series [1], the Change worked out at 94%. Consider `OC(CN1CCN(C(c2ccccc2)c2ccccc2)CC1)Cn1cnc2c(-n3cccc3)ncnc21` (stereo unspecified), for which the Change in series [1] was 542%. In series [4], this compound yielded an EC50 of 580 nM. Take `OC(CN1CCN(CC(c2ccccc2)c2ccccc2)CC1)Cn1cnc2c(-n3cccc3)ncnc21` (stereo unspecified): the Change in series [1] is -47%.

Consider `OC(CN1CCN(C(c2ccccc2)c2ccncc2)CC1)Cn1cnc2c(-n3cccc3)ncnc21` (stereo unspecified), for which, in series [1], the Change is 326%. For the compound `O[C@@H](CN1CCN(C(c2ccccc2)c2ccccc2)CC1)Cn1cnc(-c2cccs2)c2ncnc1-2`, in series [2], the Change is 437%. The same compound came in with an EC50 in series [6] of 433 nM. Regarding `O[C@@H](CN1CCN(C(c2ccccc2)c2ccccc2)CC1)Cn1cnc2c(-n3cncn3)ncnc21`, the EC20 in the series listed under Oryctolagus cuniculus [3] is 35 nM. Also, the Change in series [2] stood at 393%. The same compound yielded an EC50 in series [6] of 920 nM. Further, the dP/dt in the series filed under Oryctolagus cuniculus [5] is recorded as 43 nM. For `O=C(C(c1ccccc1)c1ccccc1)N1CCN(CC(O)Cn2cnc3c(-n4cccc4)ncnc32)CC1` (stereo unspecified), the Change in series [1] was found to be 6%. `OC(CN1CCC(C(O)(c2ccccc2)c2ccccc2)CC1)Cn1cnc2c(-n3cccc3)ncnc21` (stereo unspecified): in series [1], the Change was -10%. The compound `N#Cc1cccn1-c1ncnc2c1ncn2C[C@@H](O)CN1CCN(C(c2ccccc2)c2ccccc2)CC1` had an EC20 in the series filed under Oryctolagus cuniculus [3] of 57 nM. The Change in series [2] came to 456%. A half-maximal response in series [6] (EC50) required 447 nM. The dP/dt in the series listed under Oryctolagus cuniculus [5] turned out to be 22 nM. For the compound `O[C@@H](CN1CCN(C(c2ccccc2)c2ccccc2)CC1)Cn1cnc2c(-c3ccncc3)ncnc21`, the Change in series [2] is recorded as 99%. The compound further came in with an EC50 in series [6] of 2800 nM.

As to `O[C@@H](CN1CCN(C(c2ccccc2)c2ccccc2)CC1)Cn1cnc(-n2cccn2)c2ncnc1-2`, in the series filed under Oryctolagus cuniculus [3], the EC20 is reported as 74 nM. For the same compound, the Change in series [2] came to 369%. For the same compound, the midpoint of the response in series [6], the EC50, lay at 900 nM. This compound also returned a dP/dt in the series listed under Oryctolagus cuniculus [5] of 148 nM. For `CC(c1ccccc1)N1CCN(CC(O)Cn2cnc3c(-n4cccc4)ncnc32)CC1` (stereo unspecified), the Change in series [1] is listed as -32%. For `OC(CN1CCC(C(c2ccccc2)c2ccccc2)CC1)Cn1cnc2c(-n3cccc3)ncnc21` (stereo unspecified), in series [1], the Change was 108%.

As for `O[C@@H](CN1CCN(C(c2ccccc2)c2ccccc2)CC1)Cn1cnc2c(-n3cccc3)ncnc21`, in series [1], the Change came out at 390%. In addition, in series [4], the midpoint of the response, the EC50, lay at 245 nM. In the case of `OC(CN1CCN(C(c2ccccc2)c2ccccc2)CC1)Cn1ccc2cccnc21` (stereo unspecified), the Change in series [1] was -71%. As to `OC(CN1CCN(C2c3ccccc3-c3ccccc32)CC1)Cn1cnc2c(-n3cccc3)ncnc21` (stereo unspecified), the Change in series [1] is recorded as -19%. On to `OC(CN1CCN(C(c2ccccc2)c2ccccc2)CC1)Cn1cnc2c(-c3ccccc3)ncnc21` (stereo unspecified), for which the Change in series [1] was 151%. In series [4], this compound returned an EC50 of 1260 nM. Take `Nc1nc(-c2ccncc2)nc2c1ncn2CC(O)CN1CCN(C(c2ccccc2)c2ccccc2)CC1` (stereo unspecified): the Change in series [1] is on record as -2%. Consider `c1ccc2c(c1)CCc1ccccc1C2N1CCN(CCCn2cnc3c(-n4cccc4)ncnc32)CC1`, for which the Change in series [1] worked out at 120%. On to `OC(CN1CCN(C(c2ccccc2)c2ccccc2)CC1)Cn1cnc2c(Cc3ccccc3)ncnc21` (stereo unspecified), for which the Change in series [1] is recorded as -100%. With `Cc1cc2c(n1-c1ncnc3c1ncn3CC(O)CN1CCN(C(c3ccccc3)c3ccccc3)CC1)CCCC2` (stereo unspecified), the Change in series [1] came to 8%. On the same count and under the same terms, then `Cc1ccccc1C(c1ccccc1)N1CCN(CC(O)Cn2cnc3c(-n4cccc4)ncnc32)CC1` (stereo unspecified), with 209%.

As for `C[C@](O)(CN1CCN(C(c2ccccc2)c2ccccc2)CC1)Cn1cnc2c(-n3cccc3)ncnc21`, the Change in series [1] came to 34%.

In the case of `OC(COc1cccc2[nH]ccc12)CN1CCN(C(c2ccccc2)c2ccccc2)CC1` (stereo unspecified), the Change in series [1] is listed as -29%. Take `NC(CN1CCN(C(c2ccccc2)c2ccccc2)CC1)Cn1cnc2c(-n3cccc3)ncnc21` (stereo unspecified): the Change in series [1] is listed as 451%.

Consider `CC1CN(CC(O)Cn2cnc3c(-n4cccc4)ncnc32)CCN1C(c1ccccc1)c1ccccc1` (stereo unspecified), for which, in series [1], the Change was found to be 839%. Take `OC(CN1CCN(C(c2ccccc2)c2ccccc2)CC1)Cn1cnc2c(Cl)ncnc21` (stereo unspecified): in series [2], the Change is 176%. Moreover, a half-maximal effect in series [6] (EC50) was put at 1950 nM.

As for `O[C@@H](CN1CCN(C(c2ccccc2)c2ccccc2)CC1)Cn1cnc2c(-c3cccs3)ncnc21`, the Change in series [2] is 116%. The EC50 in series [6] came to 1030 nM. `O[C@@H](CN1CCN(C(c2ccccc2)c2ccccc2)CC1)Cn1cnc2c(-n3ccnc3)ncnc21` registered a 20% effect concentration (EC20) in the series filed under Oryctolagus cuniculus [3] of 30 nM. In addition, the Change in series [2] came to 459%. Further, in series [6], the EC50 stood at 1250 nM. In the series listed under Oryctolagus cuniculus [3], `O=Cc1cccn1-c1ncnc2c1ncn2C[C@@H](O)CN1CCN(C(c2ccccc2)c2ccccc2)CC1` gave an EC20 of 17 nM. Besides, the Change in series [2] was 904%. It took 78 nM to reach a half-maximal effect in series [6] (EC50). Besides, the dP/dt in the series listed under Oryctolagus cuniculus [5] was 17 nM. `OC(CN1CCN(Cc2ccccc2)CC1)Cn1cnc2c(-n3cccc3)ncnc21` (stereo unspecified): the Change in series [1] was determined as 182%. On the same count and under the same terms, then `OC(CN1CCCN(C(c2ccccc2)c2ccccc2)CC1)Cn1cnc2c(-n3cccc3)ncnc21` (stereo unspecified), with 38%; and `OC(CN1CCN(C(c2ccccc2)c2ccccc2)CC1)Cn1cnc2c(N3CCCCC3)ncnc21` (stereo unspecified), with 26%.

For the compound `OC(CN1CCN(C(c2ccccc2)c2ccccc2)CC1)Cn1ccc2ccccc21` (stereo unspecified), the Change in series [1] amounted to 36%.

Regarding `Cc1ncnc2c1ncn2C[C@@H](O)CN1CCN(C(c2ccccc2)c2ccccc2)CC1`, the Change in series [2] worked out at 105%. The same compound gave an EC50 in series [6] of 3990 nM.

With `OC(CN1CCN(C(c2ccccc2)c2ccccc2)CC1)Cn1cnc2cccnc21` (stereo unspecified), the Change in series [1] stood at 154%. Take `Nc1ncnc2c1ncn2C[C@H](O)CN1CCN(C(c2ccccc2)c2ccccc2)CC1`: the EC20 in the series listed under Oryctolagus cuniculus [3] was 5240 nM. Further, the Change in series [1] is -43%. The dP/dt in the series filed under Oryctolagus cuniculus [5] came out at 1140 nM. `OC(CN1CCN(C(c2ccccc2)c2ccccc2)CC1)Cn1cnc2c(NCc3ccccc3)ncnc21` (stereo unspecified): the Change in series [1] is on record as -77%.

As for `OC(CN1CCN(C(c2ccccc2)c2ccccc2)CC1)Cn1cnc2c(C#Cc3ccccc3)ncnc21` (stereo unspecified), in series [1], the Change is given as 9%.
